Active and inactive are the calls of the source. The rule behind the calls is not given here.
Assays:
P-glycoprotein = test: Substrate activity at human P-glycoprotein stably expressed in MDCK cells assessed as efflux ratio at 1 uM measured after 5 to 20 mins by UPLC-MS/MS analysis; type: ADME, cell-based; conditions: MDCK-MDR1, time 5-20 min
Procedure, shortened: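 CRISPR canine-MDR1-knockout MDCKII cells stably expressing human MDR1, with the knockout parent line as control. Cells grown 5 days on TransWell filters and preincubated in HBSS 30 min at 37 °C. Compound at 1 μM added apical or basolateral. Receiver sampled at 5, 10 and 20 min; UPLC-MS/MS.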

[1] = AUC (0 to 8 hrs) in C57BL/6J mouse plasma at 10 mg/kg, po administered once a day for 4 consecutive days by mass spectrometry based UHPLC analysis; type: ADME, organism-based; parameters: route oral, time 4 day, dose 10 mg/kg
Procedure, shortened: (§1)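 Female C57BL/6J mice given 10 mg/kg p.o. in 20% Captisol once daily for 4 consecutive days. Plasma and brain sampled after the final dose on day 4, n = 3 per time point.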

Mus musculus [2] = test: In vivo inhibition of mTORC1 signalling in C57BL/6J mouse assessed as reduction in RPS6 phosphorylation at S235/236 residue in brain at 25 mg/kg, po measured after 0.5 to 2 hrs by Western blot analysis; type: functional, organism-based; conditions: time 0.5-2 hrs
Procedure, shortened: (§2)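 Time course in female C57BL/6J mice after 25 mg/kg p.o.: cortex taken at set time points and western blotted for pS6 and pPKB. Signals quantified against α-tubulin as % of control cortex; n = 3 per time point and n = 9 controls. Brain compound level measured in the same mice.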

[3] = Elimination half life in C57BL/6J mouse brain at 10 mg/kg, po administered as single dose by mass spectrometry based UHPLC analysis; type: ADME, organism-based; conditions: read-out: beta t1/2 (converted)
Procedure, shortened: (§3)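 Female C57BL/6J mice, one oral dose of 10 mg/kg in 20% Captisol; plasma and brain levels over time, n = 3 per time point (mean).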

[4] = Cmax in C57BL/6J mouse plasma at 10 mg/kg, po administered as single dose by mass spectrometry based UHPLC analysis; type: ADME, organism-based; parameters: route oral, dose 10 mg/kg; procedure, shortened: as §3
[5] = Tmax in C57BL/6J mouse plasma at 25 mg/kg, po administered as single dose by mass spectrometry based UHPLC analysis; type: ADME, organism-based
Procedure, shortened: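 Female C57BL/6J mice given a single oral dose of 25 mg/kg. Plasma and brain levels followed over time (n = 3 per time point, mean). Tmax is the time of maximal concentration.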

[6] = Elimination half life in C57BL/6J mouse brain at 25 mg/kg, po administered as single dose by mass spectrometry based UHPLC analysis; type: ADME, organism-based; conditions: read-out: beta t1/2 (converted)
Procedure, shortened: (§4)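 One oral dose of 25 mg/kg to female C57BL/6J mice. Plasma and brain concentrations followed over time, n = 3 per time point (mean).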

[7] = Toxicity in Balb/c nude mouse assessed as change in body weight at 100 mg/kg, po administered once daily for 14 days measured for 7 days starting from post last dose; type: organism-based; conditions: in vivo, 504 h, time 21 day
[8] = Metabolic stability in CD1 mouse hepatocytes assessed as half-life at 5 uM incubated for 3 hrs by LC-MS analysis; type: ADME, cell-based, Hepatocyte
Procedure, shortened: (§5)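 Cryopreserved primary hepatocytes in suspension from CD-1 mouse, Sprague-Dawley rat, Beagle dog and human. Compound at 5 μM final (from 10 mM DMSO stock). Samples taken at 0, 15, 60, 90 and 180 min and quenched with ACN plus internal standard. Parent quantified by LC-MS. Hepatocyte-free medium incubations served as negative control; 7-ethoxycoumarin as positive control. Duplicate; CLint per 10^6 cells and t1/2.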

[9] = AUC (0 to 8 hrs) in male Sprague-Dawley rat plasma at 5 mg/kg, po; type: ADME, organism-based; parameters: time < 8 hr, route oral, dose 5 mg/kg
Procedure, shortened: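 Male Sprague Dawley rats, single oral dose of 5 mg/kg. Plasma and brain concentrations measured over 8 h, n = 3, mean ± SEM; AUC0−8 computed from the time course.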

Mus musculus [10] = test: In vivo inhibition of mTORC1 signalling in C57BL/6J mouse assessed as reduction in RPS6 phosphorylation at S235/236 residue in brain at 25 mg/kg, po measured after 8 hrs by Western blot analysis; type: functional, organism-based; procedure, shortened: as §2
[11] = Intrinsic clearance in human hepatocytes assessed per million cells at 5 uM incubated for 3 hrs by LC-MS analysis; type: ADME, cell-based, Hepatocyte; conditions: read-out: CLH; procedure, shortened: as §5
[12] = AUC (0 to 8 hrs) in C57BL/6J mouse brain at 10 mg/kg, po administered once a day for 4 consecutive days by mass spectrometry based UHPLC analysis; type: ADME, organism-based; parameters: route oral, time 4 day, dose 10 mg/kg; procedure, shortened: as §1
[13] = Clearance in C57BL/6J mouse plasma at 25 mg/kg, po administered as single dose by mass spectrometry based UHPLC analysis; type: ADME, organism-based; procedure, shortened: as §4
[14] = Intrinsic clearance in Beagle dog hepatocytes assessed per million cells at 5 uM incubated for 3 hrs by LC-MS analysis; type: ADME, cell-based, Canis lupus familiaris, Hepatocyte; conditions: read-out: CLH
Procedure, shortened: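 Cryopreserved Beagle dog hepatocytes in suspension with compound at 5 μM (final, from 10 mM DMSO stock). Sampled at 0, 15, 60, 90 and 180 min, ACN-precipitated and analysed by LC-MS. Duplicates; 7-ethoxycoumarin as positive control, hepatocyte-free medium as negative control. CLint given per 10^6 cells, mean ± SEM (n = 2).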

[15] = Toxicity in Balb/c nude mouse assessed as change in body weight at 150 mg/kg, po administered once daily for 14 days measured for 7 days starting from post last dose; type: organism-based; conditions: in vivo, 504 h, time 21 day
[16] = Cmax in C57BL/6J mouse brain at 10 mg/kg, po administered once a day for 4 consecutive days by mass spectrometry based UHPLC analysis; type: ADME, organism-based; parameters: route oral, dose 10 mg/kg, time 4 day; procedure, shortened: as §1
[17] = Metabolic stability in human hepatocytes assessed as parent compound remaining at 5 uM incubated for 3 hrs by LC-MS analysis; type: ADME, cell-based, Hepatocyte; conditions: read-out: Stabilty
Procedure, shortened: (§6)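 Cryopreserved primary hepatocytes in suspension (CD-1 mouse, Sprague-Dawley rat, Beagle dog, human). Compound diluted from 10 mM DMSO stock to 5 μM final. Sampled at 0, 15, 60, 90 and 180 min, protein precipitated with ACN plus internal standard, supernatant analysed by LC−MS. Run in duplicate. 7-ethoxycoumarin as positive control. Hepatocyte-free medium incubations as negative control.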

[18] = Intrinsic clearance in CD1 mouse hepatocytes assessed per million cells at 5 uM incubated for 3 hrs by LC-MS analysis; type: ADME, cell-based, Hepatocyte; conditions: read-out: CLH; procedure, shortened: as §5
[19] = Metabolic stability in Sprague-Dawley rat hepatocytes assessed as parent compound remaining at 5 uM incubated for 3 hrs by LC-MS analysis; type: ADME, cell-based, Hepatocyte; conditions: read-out: Stabilty; procedure, shortened: as §6
[20] = Toxicity in Tsc1-GFAP knockout Balb/c mouse assessed as change in body weight at 50 mg/kg, po bid; type: organism-based; conditions: in vivo
Procedure, shortened: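 Tsc1GFAPCKO mice dosed orally from P21 at 10, 25, 50 mg/kg or 50 mg/kg bid. Body weight tracked during the survival study; mean ± SEM.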

[21] = Clearance in C57BL/6J mouse plasma at 10 mg/kg, po administered as single dose by mass spectrometry based UHPLC analysis; type: ADME, organism-based; procedure, shortened: as §3

C[C@@H]1COCCN1c1nc(-c2cnc(N)cc2C(F)F)nc(N2CCOCC2(C)C)n1
efflux ratio at 1 µM (P-glycoprotein): 1.5

C[C@@H]1COCCN1c1nc(-c2cnc(N)cc2C(F)F)nc(N2[C@H](C)COC[C@@H]2C)n1
AUC at 96 h [1]: 2.37 µg·h/mL | inhibition (Mus musculus [2]): Active | half-life [3]: 2.9 h | Cmax [4]: 1.1 µg/mL | Tmax [5]: 0.2 h | half-life [6]: 2.4 h | Activity [7]: Non-Toxic | half-life at 5 µM [8]: 3.35 h | AUC(0-t) at 8 h [9]: 2.43 µg·h/mL | inhibition (Mus musculus [10]): inactive | hepatocyte CLint at 5 µM [11]: 5.3 µL/min/1e6 cells | AUC at 96 h [12]: 3.05 µg·h/mL | CL/F [13]: 2.43 L/h/kg | hepatocyte CLint at 5 µM [14]: 1.8 µL/min/1e6 cells | Activity [15]: Non-Toxic | Cmax [16]: 1.32 µg/mL | remaining at 3 h, 5 µM [17]: 44% | hepatocyte CLint at 5 µM [18]: 4.3 µL/min/1e6 cells | remaining at 3 h, 5 µM [19]: 42.3% | Activity [20]: Non-Toxic | CL/F [21]: 3.4 L/h/kg

Reference: ChEMBL document CHEMBL4715860 (J Med Chem, 2020)
